The results in this text go back to ChEMBL document CHEMBL3621152, “Highly Efficient Synthesis of 1,3-Dihydroxy-2-carboxycarbazole and Its Neuroprotective Effects” (ACS Med Chem Lett, 2015).

As usually defined, the IC50 is the concentration at which inhibition is half-maximal. A higher IC50 goes with a need for much substance.

The source made the active and inactive calls. The calls are words filed in the database; no cut-off is given here.

A short description of data set [1]: Antioxidant activity assessed as DPPH radical scavenging activity at 0.3 to 10 uM incubated for 30 mins at 37 degC. Type of data set: physicochemical. As to conditions: 0.5 h. The method in brief: (§1)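 Test compound or trolox incubated with DPPH (50 µM) in MeOH at 37 °C for 30 min at the indicated concentrations; radical scavenging read as absorbance at 517 nm.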
For orientation: The DPPH test is a chemical assay of radical scavenging.

In data set [2] the target is T1, Amyloid-beta precursor protein (Homo sapiens, UniProt P05067). The data set is described as follows: Inhibition of amyloid beta oligomerization in human MC65 cells assessed as small AbetaOs formation at 0.3 uM incubated for 48 hrs under tetracycline removal condition by Western blot method. Type of data set: cell-based. In a few lines: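 MC65 cells incubated with compound under -TC conditions for 48 h; culture lysates analyzed by Western blot with 6E10 antibody for Aβ oligomers.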
(In general: Immunoblotting shows a protein as a band on a membrane.)

Data set [3] in a line: Antioxidant activity assessed as DPPH radical scavenging activity at 0.3 to 100 uM incubated for 30 mins at 37 degC. It counts as physicochemical. As to conditions: 0.5 h. In a few lines: as §1
Data set [4] has as its system MC65. The data set is described as follows: Neuroprotective activity in human MC65 cells assessed as protection against tetracycline removal-induced toxicity at 10 uM incubated for 72 hrs by MTT method. Type of data set: functional, cell-based. In a few lines:
(§2)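 Aβ toxicity in MC65 cells (C99 expression induced by tetracycline removal) with compound present at the indicated concentrations under -TC conditions for 72 h; viability read by MTT assay.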
(Tetrazolium dyes change colour on reduction, which living cells bring about.)

In data set [5] the test system is MC65. The data set is described as follows: Effect on Abeta42 production in human MC65 cells at 0.1 to 1 uM incubated for 48 hrs under tetracycline removal condition by ELISA method. Type of data set: functional, cell-based. The method in brief:
(§3)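 MC65 human neuroblastoma cells, which conditionally express APP C-terminal fragment C99 under tetracycline suppression, treated under -TC conditions for 48 h; Aβ40 and Aβ42 measured in the collected medium by ELISA.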

For data set [6], the target named is T1, Amyloid-beta precursor protein. Nature of the data set: Inhibition of amyloid beta (1 to 42) (unknown origin) aggregation incubated for 48 hrs by Thioflavin-T Abeta aggregation assay. In a few lines:
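Aβ42 (10 µM) incubated with compound at the indicated concentrations for 48 h; aggregation measured by thioflavin T assay; curcumin (10 µM) used as positive control.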

The test system of data set [7] is MC65. Nature of the data set: Effect on Abeta40 production in human MC65 cells at 0.1 to 1 uM incubated for 48 hrs under tetracycline removal condition by ELISA method. It counts as functional, cell-based. The method in brief:
as §3

Data set [8] deals with MC65. Nature of the data set: Neuroprotective activity in human MC65 cells assessed as protection against tetracycline removal-induced toxicity at 0.3 uM incubated for 72 hrs by MTT method. It counts as functional, cell-based. In a few lines:
as §2

In data set [9] the test system is MC65. Nature of the data set: Neuroprotective activity in human MC65 cells assessed as protection against tetracycline removal-induced toxicity UP TO 10 uM incubated for 72 hrs by MTT method. Type of data set: functional, cell-based. As to conditions: in the assay text read “UP TO 100 uM” for “UP TO 10 uM”. In a few lines:
as §2

T1 sequence (P05067 whole entry): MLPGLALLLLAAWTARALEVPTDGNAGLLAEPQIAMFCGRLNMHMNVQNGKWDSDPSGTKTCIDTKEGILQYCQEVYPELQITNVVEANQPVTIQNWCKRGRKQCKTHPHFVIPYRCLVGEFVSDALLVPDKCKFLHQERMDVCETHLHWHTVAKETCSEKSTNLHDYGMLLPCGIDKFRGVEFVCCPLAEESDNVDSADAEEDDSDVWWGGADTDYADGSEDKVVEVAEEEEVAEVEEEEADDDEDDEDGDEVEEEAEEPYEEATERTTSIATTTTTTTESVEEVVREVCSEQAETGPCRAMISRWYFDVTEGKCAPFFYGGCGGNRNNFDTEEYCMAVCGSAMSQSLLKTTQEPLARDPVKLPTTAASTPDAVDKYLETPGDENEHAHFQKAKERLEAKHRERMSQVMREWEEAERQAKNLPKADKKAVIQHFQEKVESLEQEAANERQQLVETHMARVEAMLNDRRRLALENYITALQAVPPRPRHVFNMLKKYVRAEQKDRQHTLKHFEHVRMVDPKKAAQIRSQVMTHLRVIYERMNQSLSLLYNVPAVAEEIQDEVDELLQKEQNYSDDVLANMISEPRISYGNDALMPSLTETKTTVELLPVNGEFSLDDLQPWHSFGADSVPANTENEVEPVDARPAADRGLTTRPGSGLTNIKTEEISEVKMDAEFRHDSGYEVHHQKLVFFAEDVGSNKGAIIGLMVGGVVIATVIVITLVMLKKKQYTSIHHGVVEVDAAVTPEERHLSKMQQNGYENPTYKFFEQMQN

For the compound `Cc1c(C)c2c(c(C)c1O)CCC(C)(C(=O)O)O2` (stereo not given) [TROLOX], in [1], the outcome was Active.
Take `O=C(O)c1c(O)cc2c([nH]c3ccccc32)c1O`: the inhibition entry in [2] was “Active”. In [3], the result was Active. The outcome in data set [4] and in data set [8] was Active. In addition, the outcome in data set [5] and in data set [7] was inactive. In data set [6], the IC50 turned out to be 15 µM. The inhibition entry in data set [6] is “Dose-dependent effect”.
Take `O=C(O)c1c(O)cccc1O`: in data set [9], the outcome was inactive.
